For orientation: inhibition means the drop in the measured response relative to a control, in per cent. Read a high inhibition as strong suppression. As a reminder, the IC50 is the concentration that inhibits the measured activity by half. By logD is commonly meant lipophilicity at a set pH, counting ionised and neutral species. In general, logP refers to a log measure of how a compound divides between an organic and an aqueous phase. A high value points to higher lipophilicity. Broadly, the ED50 is the midpoint of the dose-response relation. A higher ED50 goes with a need for a large dose.

Each structure is given as a SMILES string.

For data set [1], the target named is T1, Glutamate NMDA receptor (Rattus norvegicus) (UniProt P35439+Q00959+Q00960+Q00961+Q62645+Q8VHN2+Q9R1M7). Kind of data set: Percent inhibition at PCP site of NMDA receptor complex was measured by displacement of […] in whole rat brain homogenate at 10 E-7 M. It counts as tissue-based. The method in brief: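 [3H]TCP displacement from rat brain membrane preparation (cortical membranes in the methods; whole-brain homogenate in the assay description), following a previously published procedure.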
A general note: Loss of bound radioactivity is the signal in a displacement assay; it reports binding, not function.

Data set [2] addresses Glutamate NMDA receptor. The experiment in a line: Binding affinity towards PCP site of the NMDA receptor was measured by displacement of […] in […]. It counts as tissue-based, Brain.
Data set [3] in a line: Partition coefficient was measured using a standard shake flask (SF) method at pH 7.4. Format: physicochemical. The conditions noted are these: octanol/water. The method in brief:
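Shake-flask partitioning at pH 7.4.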

The species entered for another data set is Mus musculus. Kind of data set: Testing for ataxia was done by using an inverted screen technique. Format: functional. The method in brief:
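Inverted-screen test in CF-1 mice (22-28 g), scored 5 min after retrobulbar test agent in 0.9% saline (5 mL/kg), immediately before NMDA injection.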

The nature of data set [4]: Partition coefficient (logP) (HPLC). It counts as physicochemical. To be noted: octanol/water.
The target of data set [5] is T1, Glutamate NMDA receptor (Rattus norvegicus). The experiment in a line: Evaluated in vivo for its NMDA antagonist activity by the inhibition of NMDA-induced lethality in mice. Format: functional, organism-based. To be noted: Mus musculus; target entry is the homologue from another species. The method in brief: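 CF-1 mice, 22-28 g. Test agent or vehicle (0.9% saline, 5 mL/kg) was given by retrobulbar injection 5 min before a 25 mg/kg NMDA bolus given retrobulbar in the other eye. Endpoint was prevention of lethality.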

The target of data set [6] is Glutamate NMDA receptor. The experiment in a line: Ability to inhibit glutamate induced accumulation of [45 [Ca2+]] in cultured rat cortical neurons. Format: functional. In outline:
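Fetal rat cortical hemisphere dissociated cultures used on day 14-16 after plating. Medium was serum- and Mg-free HBSS with 1.4 mM CaCl2, pH 7.4 (35 mM bicarbonate), 37 °C, 5% CO2. Cells were exposed 30 min to 100 μM L-glutamate (final) plus [45Ca2+] (2 μCi/mL) ± test agent, washed with saline, lysed, and counted. Baseline was subtracted.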

`N#CC1CCC2(N)c3ccccc3CCC2C1` (stereo not given) showed an inhibition in data set [1] of 2%.
For the compound `CCNC12CCCCC1CSc1ccccc12` (stereo not given), the IC50 at Glutamate NMDA receptor [2] worked out at 523 nM.
`CNC12CCCCC1CCc1c(C)cc(OC)cc12` (stereo not given) returned a logD in data set [3] of 1.72. Further, the Ataxia in the data set listed under Mus musculus was found to be 3.3 mg/kg. For the same compound, in data set [4], the logP came out at 4.02. This compound gave an ED50 in data set [5] of 5.6 mg/kg. In addition, the figures for the IC50 against Glutamate NMDA receptor [6] and on Glutamate NMDA receptor [2] were 930 nM and 53.5 nM, respectively.
Compound `COc1ccc2c(c1)C1(N)CC=CCC1CC2` (stereo not given) returned an Ataxia in the data set listed under Mus musculus of 2.1 mg/kg. This compound also displayed an ED50 in data set [5] of 2.1 mg/kg. Also, the IC50 against Glutamate NMDA receptor [6] is 850 nM; on Glutamate NMDA receptor [2], 46 nM.
In turn, `CNC12CCCCC1CCc1ccc(OC)cc12` (stereo not given) showed a logD in data set [3] of 1.51. For the same compound, the Ataxia in the data set filed under Mus musculus came out at 0.4 mg/kg. In addition, the logP in data set [4] was 3.75. Further, in data set [5], the ED50 was found to be 1 mg/kg. Moreover, the values for the IC50 against Glutamate NMDA receptor [6] and at Glutamate NMDA receptor [2] were 1110 nM and 5.8 nM, respectively.
With `C=CCNC12CCCCC1CCc1ccccc12` (stereo not given), the Ataxia in the data set filed under Mus musculus was under 1 mg/kg. In data set [5], it took a dose of 10 mg/kg to reach the 50% effect level (ED50). In addition, the values for the IC50 against Glutamate NMDA receptor [6] and on Glutamate NMDA receptor [2] were 920 nM and 86 nM, respectively.
As for `NC1c2ccccc2CCC12CCCCC2` (stereo not given), the IC50 on Glutamate NMDA receptor [2] amounted to 3400 nM.
In turn, `NC12CCCCC1COc1ccccc12` (stereo not given) registered an Ataxia in the data set filed under Mus musculus of 10 mg/kg. In data set [5], this compound had an ED50 of 5.7 mg/kg. In addition, the IC50 at Glutamate NMDA receptor [2] was determined as 178 nM.
Consider `CN[C@]12CCCCC1Cc1ccccc12` (stereo not given in full), for which, in data set [5], it took a dose of 0.1 mg/kg to reach the 50% effect level (ED50). For the same compound, the half-inhibitory concentration (IC50) on Glutamate NMDA receptor [6] turned out to be 120 nM; on Glutamate NMDA receptor [2], 10.1 nM.
Compound `NC12CCCCC1CSc1ccccc12` (stereo not given) yielded an Ataxia in the data set listed under Mus musculus of 4.7 mg/kg. Besides, it took a dose of 2.9 mg/kg to reach the 50% effect level in data set [5] (ED50). The IC50 at Glutamate NMDA receptor [6] was 1870 nM; at Glutamate NMDA receptor [2], 80.6 nM.
Regarding `CNC12CC=CCC1COc1ccccc12` (stereo not given), on Glutamate NMDA receptor [2], the IC50 was found to be 122 nM.
`CNC12CCCCC1CCc1ccc(O)cc12` (stereo not given) gave a logD in data set [3] of 0.31. In the data set listed under Mus musculus, this compound showed an Ataxia of 0.58 mg/kg. Moreover, the logP in data set [4] stood at 2.56. This compound came in with an ED50 in data set [5] of 0.89 mg/kg. The IC50 on Glutamate NMDA receptor [6] was determined as 64 nM; on Glutamate NMDA receptor [2] it was 2.07 nM.
Turning to `NC12CCCCC1CCc1ccccc12` (single isomer, unassigned; form 2) [listing 1 of 2 here], in the data set filed under Mus musculus, the Ataxia was under 3 mg/kg. For the same compound, the IC50 stood at 2250 nM at Glutamate NMDA receptor [6] and 113 nM on Glutamate NMDA receptor [2].
`C[C@]12N[C@H](Cc3ccccc31)c1ccccc12` [DIZOCILPINE] showed an Ataxia in the data set listed under Mus musculus of 0.3 mg/kg.
With `CNC12CC=CCC1CCc1sccc12` (stereo not given), the IC50 on Glutamate NMDA receptor [2] was 57 nM.
Compound `CNC12CC(O)CCC1CCc1ccccc12` (stereo not given) came in with a logP in data set [4] of 2.37. The same compound came in with an IC50 at Glutamate NMDA receptor [2] of 500 nM.
The compound `CNC12CC=CCC1CC(C)(C)c1ccccc12` (stereo not given) returned an inhibition in data set [1] of 0%.
In data set [5], `NC12CCCCC1CCc1ccccc12` (single isomer, unassigned; form 1) showed an ED50 of 1.3 mg/kg.
In data set [3], `CNC12CCCCC1COc1ccccc12` (stereo not given) had a logD of 0.96. This compound also came in with an Ataxia in the data set listed under Mus musculus of 0.63 mg/kg. In data set [4], this compound registered a logP of 3.31. Besides, in data set [5], the ED50 was 3.7 mg/kg. The IC50 on Glutamate NMDA receptor [6] came out at 2300 nM; at Glutamate NMDA receptor [2], 113 nM.
On to `CNC12CCCCC1CCc1sccc12` (stereo not given), for which, in the data set listed under Mus musculus, the Ataxia came to 1 mg/kg. In data set [5], it took a dose of 0.89 mg/kg to reach the 50% effect level (ED50). In addition, the 50% inhibitory concentration (IC50) at Glutamate NMDA receptor [6] came out at 350 nM; on Glutamate NMDA receptor [2], 31 nM.
For the compound `CNC12CCCCC1Sc1ccccc12` (stereo not given), in data set [5], the ED50 is 0.41 mg/kg. In addition, on Glutamate NMDA receptor [6], the concentration for half-maximal inhibition (IC50) worked out at 210 nM.
Regarding `NC12CCCCC1CCc1ccccc12` (stereo not given), in data set [5], the 50% effect level (ED50) was put at a dose of 0.64 mg/kg.
In turn, `NC12CCCCC1CCc1ccccc12` (single isomer, unassigned; form 2) [listing 2 of 2 here] yielded an ED50 in data set [5] of 10 mg/kg.
Take `CNC12CC=CCC1CSc1ccccc12` (stereo not given): in the data set listed under Mus musculus, the Ataxia was 1.8 mg/kg. The compound also yielded an ED50 in data set [5] of 2 mg/kg. The IC50 against Glutamate NMDA receptor [6] was found to be 420 nM; at Glutamate NMDA receptor [2], 69 nM.
Take `CNC12CCCCC1CC(=O)c1ccccc12` (stereo not given): the logD in data set [3] was 0.78. In addition, the logP in data set [4] stood at 2.41. On Glutamate NMDA receptor [2], the IC50 was 270 nM.
For the compound `CCNC12CCCCC1CCc1ccccc12` (stereo not given), the logD in data set [3] was 1.15. For the same compound, in data set [4], the logP was found to be 3.41. For the same compound, on Glutamate NMDA receptor [2], the IC50 is 199 nM.
`CC1(C)CC2CCCCC2(N)c2ccccc21` (stereo not given) came in with an IC50 on Glutamate NMDA receptor [2] of 37000 nM.
In turn, `CNC12CC=CCC1CC(C)c1ccccc12` (stereo not given) showed a concentration for half-maximal inhibition (IC50) at Glutamate NMDA receptor [2] of 654 nM.
The compound `NC12CCCCC1CCc1ccc(O)cc12` (stereo not given) came in with an Ataxia in the data set listed under Mus musculus of 3 mg/kg. In addition, the ED50 in data set [5] came out at 5.5 mg/kg. The IC50 was 520 nM at Glutamate NMDA receptor [6] and 7.5 nM at Glutamate NMDA receptor [2].
`c1ccc2c(c1)CCC1CCCCC21N1CCCCC1` (stereo not given) showed an inhibition in data set [1] of 7%.

Source of the values: ChEMBL document CHEMBL1126730, “Synthesis and pharmacological evaluation of 4a-phenanthrenamine derivatives acting at the phencyclidine binding site of the N-methyl-D-aspartate receptor complex” (J Med Chem, 1993).
